Measurements taken from ChEMBL document CHEMBL4627366, “Structure-based drug design of 1,3,5-triazine and pyrimidine derivatives as novel FGFR3 inhibitors with high selectivity over VEGFR2” (Bioorg Med Chem, 2020).

Tests used:
[1] = biological target: Vascular endothelial growth factor receptor 2 (Homo sapiens, UniProt P35968); assay: Inhibition of N-terminal GST-tagged human VEGFR2 cytoplasmic domain (790-1356 end amino acid residue) expressed in baculovirus expression system preincubated for 30 to 120 mins followed by incubation with substrate and ATP for 30 mins by off-chip mobility shift assay
Chain of Vascular endothelial growth factor receptor 2 (P35968 whole entry, the tested form may be a part): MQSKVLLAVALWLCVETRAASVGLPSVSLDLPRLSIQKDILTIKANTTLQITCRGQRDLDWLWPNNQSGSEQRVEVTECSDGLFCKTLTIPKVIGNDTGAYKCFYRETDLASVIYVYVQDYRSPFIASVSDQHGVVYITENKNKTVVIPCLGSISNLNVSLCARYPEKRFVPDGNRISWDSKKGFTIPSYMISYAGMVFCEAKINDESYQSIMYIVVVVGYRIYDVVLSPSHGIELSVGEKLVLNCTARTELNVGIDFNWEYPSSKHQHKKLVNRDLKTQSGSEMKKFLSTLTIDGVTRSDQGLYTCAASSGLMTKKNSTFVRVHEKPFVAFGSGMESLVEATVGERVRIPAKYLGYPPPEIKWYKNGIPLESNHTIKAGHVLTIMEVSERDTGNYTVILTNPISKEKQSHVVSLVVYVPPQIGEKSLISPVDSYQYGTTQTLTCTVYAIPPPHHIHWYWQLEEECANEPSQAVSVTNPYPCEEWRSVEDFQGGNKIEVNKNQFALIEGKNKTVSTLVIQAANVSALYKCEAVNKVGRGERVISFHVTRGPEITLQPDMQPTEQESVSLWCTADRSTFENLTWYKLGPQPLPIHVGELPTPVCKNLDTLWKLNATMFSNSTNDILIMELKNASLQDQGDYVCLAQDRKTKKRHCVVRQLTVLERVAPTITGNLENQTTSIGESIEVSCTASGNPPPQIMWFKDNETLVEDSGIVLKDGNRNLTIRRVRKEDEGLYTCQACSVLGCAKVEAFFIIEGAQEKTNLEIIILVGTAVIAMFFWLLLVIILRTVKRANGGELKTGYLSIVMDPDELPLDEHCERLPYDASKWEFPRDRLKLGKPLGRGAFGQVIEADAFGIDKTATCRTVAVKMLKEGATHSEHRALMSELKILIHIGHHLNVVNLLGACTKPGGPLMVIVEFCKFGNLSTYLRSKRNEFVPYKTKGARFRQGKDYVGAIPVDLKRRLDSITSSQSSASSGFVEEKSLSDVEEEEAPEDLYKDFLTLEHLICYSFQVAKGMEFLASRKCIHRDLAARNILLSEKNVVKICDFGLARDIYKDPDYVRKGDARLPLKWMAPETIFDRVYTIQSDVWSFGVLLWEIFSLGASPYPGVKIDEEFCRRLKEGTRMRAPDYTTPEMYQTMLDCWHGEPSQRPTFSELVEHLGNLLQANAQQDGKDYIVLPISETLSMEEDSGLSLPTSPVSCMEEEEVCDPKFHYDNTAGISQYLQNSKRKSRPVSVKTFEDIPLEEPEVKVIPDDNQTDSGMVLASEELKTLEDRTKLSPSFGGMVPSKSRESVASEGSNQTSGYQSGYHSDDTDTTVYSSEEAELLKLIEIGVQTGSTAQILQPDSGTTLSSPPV
How it was run: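 Recombinant VEGFR2 kinase preincubated with compound for 30 or 120 min at RT. Substrate plus ATP (75 µmol/L) added, 30 min at RT, then stopped with termination buffer and read by off-chip mobility shift. No-ATP wells set as 100% inhibition, DMSO wells as 0%. IC50 from Sigmoid-Emax nonlinear regression per experiment.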

[2] = biological target: Fibroblast growth factor receptor 3 (Homo sapiens, UniProt P22607); assay: Inhibition of N-terminal GST-tagged human FGFR3 cytoplasmic domain (436-806 end amino acids residues) expressed in baculovirus expression system preincubated for 30 to 120 mins followed by incubation with substrate and ATP for 30 mins by off-chip mobility shift assay
Chain of Fibroblast growth factor receptor 3 (P22607 whole entry, the tested form may be a part): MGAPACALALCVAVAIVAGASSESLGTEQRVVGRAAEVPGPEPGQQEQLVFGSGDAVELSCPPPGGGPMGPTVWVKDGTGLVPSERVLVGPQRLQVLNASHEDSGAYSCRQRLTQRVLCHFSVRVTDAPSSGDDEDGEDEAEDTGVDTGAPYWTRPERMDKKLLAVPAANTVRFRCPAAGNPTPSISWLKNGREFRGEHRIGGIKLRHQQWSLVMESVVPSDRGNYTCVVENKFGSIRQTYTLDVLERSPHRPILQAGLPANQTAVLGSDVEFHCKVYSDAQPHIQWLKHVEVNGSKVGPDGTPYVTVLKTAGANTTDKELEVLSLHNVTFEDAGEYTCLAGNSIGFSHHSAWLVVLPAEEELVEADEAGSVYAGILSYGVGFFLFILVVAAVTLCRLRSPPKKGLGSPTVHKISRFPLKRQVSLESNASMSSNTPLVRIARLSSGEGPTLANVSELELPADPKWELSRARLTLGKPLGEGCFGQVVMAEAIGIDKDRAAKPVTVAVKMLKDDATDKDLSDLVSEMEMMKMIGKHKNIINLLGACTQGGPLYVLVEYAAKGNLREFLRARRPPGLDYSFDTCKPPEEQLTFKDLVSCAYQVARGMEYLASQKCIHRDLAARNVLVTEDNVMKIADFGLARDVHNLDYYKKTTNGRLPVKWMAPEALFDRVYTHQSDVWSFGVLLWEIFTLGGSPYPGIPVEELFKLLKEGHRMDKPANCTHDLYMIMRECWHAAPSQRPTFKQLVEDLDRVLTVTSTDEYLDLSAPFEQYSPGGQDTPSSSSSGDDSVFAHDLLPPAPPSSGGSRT

[3] = biological target: Fibroblast growth factor receptor 1 (Homo sapiens, UniProt P11362); assay: Inhibition of N-terminal GST-tagged human FGFR1 cytoplasmic domain (398-822 end amino acids residues) expressed in baculovirus expression system preincubated for 30 to 120 mins followed by incubation with substrate and ATP for 30 mins by off-chip mobility shift assay
Chain of Fibroblast growth factor receptor 1 (P11362 whole entry, the tested form may be a part): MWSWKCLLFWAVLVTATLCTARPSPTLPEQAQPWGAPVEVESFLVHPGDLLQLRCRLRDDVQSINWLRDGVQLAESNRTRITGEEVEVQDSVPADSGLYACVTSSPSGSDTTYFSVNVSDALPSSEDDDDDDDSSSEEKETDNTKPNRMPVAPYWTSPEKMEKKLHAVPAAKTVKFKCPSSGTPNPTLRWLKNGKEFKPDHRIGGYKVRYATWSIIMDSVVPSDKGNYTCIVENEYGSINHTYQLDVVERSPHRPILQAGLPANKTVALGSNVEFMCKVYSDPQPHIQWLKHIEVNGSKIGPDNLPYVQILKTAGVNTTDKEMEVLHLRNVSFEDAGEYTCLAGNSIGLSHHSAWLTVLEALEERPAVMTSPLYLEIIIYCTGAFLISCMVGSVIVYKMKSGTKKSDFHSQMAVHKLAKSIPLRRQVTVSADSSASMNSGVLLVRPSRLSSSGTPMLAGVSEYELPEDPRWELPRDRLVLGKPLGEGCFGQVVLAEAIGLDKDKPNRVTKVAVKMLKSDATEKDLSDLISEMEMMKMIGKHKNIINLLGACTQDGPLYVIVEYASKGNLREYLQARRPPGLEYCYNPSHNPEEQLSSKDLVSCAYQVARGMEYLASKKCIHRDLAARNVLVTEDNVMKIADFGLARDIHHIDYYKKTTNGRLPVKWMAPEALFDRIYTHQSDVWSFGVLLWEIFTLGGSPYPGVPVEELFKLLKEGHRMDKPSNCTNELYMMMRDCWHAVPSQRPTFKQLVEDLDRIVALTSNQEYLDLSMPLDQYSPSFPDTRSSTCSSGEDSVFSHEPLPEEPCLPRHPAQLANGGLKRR

[4] = Antiproliferative activity against human UM-UC-14 cells harboring FGFR3 S249C mutation assessed as inhibition of cell growth incubated for 5 days by CellTier-Glo luminescent assay; conditions: UMUC14, 120 h
[5] = biological target: Fibroblast growth factor receptor 4 (Homo sapiens, UniProt P22455); assay: Inhibition of N-terminal GST-tagged human FGFR4 cytoplasmic domain (460-802 end amino acids residues) expressed in baculovirus expression system preincubated for 30 to 120 mins followed by incubation with substrate and ATP for 30 mins by off-chip mobility shift assay
Chain of Fibroblast growth factor receptor 4 (P22455 whole entry, the tested form may be a part): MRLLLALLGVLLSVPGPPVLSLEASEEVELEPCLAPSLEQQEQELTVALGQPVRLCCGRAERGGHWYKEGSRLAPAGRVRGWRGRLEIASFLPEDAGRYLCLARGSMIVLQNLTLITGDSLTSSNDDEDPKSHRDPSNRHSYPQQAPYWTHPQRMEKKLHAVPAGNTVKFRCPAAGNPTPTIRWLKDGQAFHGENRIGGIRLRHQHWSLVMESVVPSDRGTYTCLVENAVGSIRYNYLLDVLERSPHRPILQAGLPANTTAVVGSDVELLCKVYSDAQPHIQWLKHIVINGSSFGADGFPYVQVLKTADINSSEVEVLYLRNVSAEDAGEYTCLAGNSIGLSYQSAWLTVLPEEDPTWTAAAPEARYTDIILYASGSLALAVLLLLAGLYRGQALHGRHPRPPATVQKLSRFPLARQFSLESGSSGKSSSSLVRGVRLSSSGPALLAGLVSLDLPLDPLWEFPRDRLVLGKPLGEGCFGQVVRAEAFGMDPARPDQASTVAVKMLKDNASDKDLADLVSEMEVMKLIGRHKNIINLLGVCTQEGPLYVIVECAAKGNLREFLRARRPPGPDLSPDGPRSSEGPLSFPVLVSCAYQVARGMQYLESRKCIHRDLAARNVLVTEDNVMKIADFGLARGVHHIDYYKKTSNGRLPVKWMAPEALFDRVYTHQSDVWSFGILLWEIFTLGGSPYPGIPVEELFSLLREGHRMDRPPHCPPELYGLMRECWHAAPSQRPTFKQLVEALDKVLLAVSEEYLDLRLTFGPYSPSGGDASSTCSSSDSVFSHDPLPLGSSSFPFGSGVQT

[6] = biological target: Fibroblast growth factor receptor 2 (Homo sapiens, UniProt P21802); assay: Inhibition of N-terminal GST-tagged human FGFR2 cytoplasmic domain (399-821 end amino acids residues) expressed in baculovirus expression system preincubated for 30 to 120 mins followed by incubation with substrate and ATP for 30 mins by off-chip mobility shift assay
Chain of Fibroblast growth factor receptor 2 (P21802 whole entry, the tested form may be a part): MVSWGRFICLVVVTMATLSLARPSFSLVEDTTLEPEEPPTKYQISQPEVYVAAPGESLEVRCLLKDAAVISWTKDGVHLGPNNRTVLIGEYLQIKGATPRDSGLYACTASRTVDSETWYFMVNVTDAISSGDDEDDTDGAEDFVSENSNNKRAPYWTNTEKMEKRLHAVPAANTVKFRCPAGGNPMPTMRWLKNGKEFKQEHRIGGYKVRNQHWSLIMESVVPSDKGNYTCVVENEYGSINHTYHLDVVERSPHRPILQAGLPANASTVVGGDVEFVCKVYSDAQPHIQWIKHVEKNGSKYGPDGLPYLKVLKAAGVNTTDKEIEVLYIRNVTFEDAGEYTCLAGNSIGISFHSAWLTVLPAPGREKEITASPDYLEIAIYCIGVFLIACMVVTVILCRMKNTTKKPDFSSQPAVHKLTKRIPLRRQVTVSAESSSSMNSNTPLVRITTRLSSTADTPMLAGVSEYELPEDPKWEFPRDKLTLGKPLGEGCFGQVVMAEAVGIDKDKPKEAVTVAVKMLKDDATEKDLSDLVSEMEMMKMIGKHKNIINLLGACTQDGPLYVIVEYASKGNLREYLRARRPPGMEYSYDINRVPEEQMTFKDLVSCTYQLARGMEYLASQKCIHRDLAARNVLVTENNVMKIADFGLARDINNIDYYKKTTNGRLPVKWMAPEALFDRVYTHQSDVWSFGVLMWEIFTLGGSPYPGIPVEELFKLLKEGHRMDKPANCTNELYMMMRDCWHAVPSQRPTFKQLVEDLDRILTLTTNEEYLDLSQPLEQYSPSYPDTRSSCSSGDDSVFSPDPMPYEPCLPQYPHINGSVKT

IC50 [1] [nM] | SMILES | further results
310 | CCNS(=O)(=O)c1ccccc1Nc1ncnc(Nc2ccc(N3CCN(C)CC3)c(OCCOC)c2)n1 | 
292 | CCNS(=O)(=O)c1ccccc1Nc1nc(Nc2ccc(N3CCC(N4CCN(C)CC4)CC3)c(OC)c2)ncc1CCc1cc(OC)cc(OC)c1 | 
> 1000 | CCNS(=O)(=O)c1ccccc1Nc1nc(Nc2ccc(N3CCC(N4CCN(C)CC4)CC3)c(OC)c2)ncc1Cc1cc(OC)cc(OC)c1 | IC50 [2]: > 1000 nM
341 | CCNS(=O)(=O)c1ccccc1Nc1ncnc(Nc2ccc(N3CCN(C)CC3)c(OCCN3CCN(C)CC3)c2)n1 | 
461 | CCNS(=O)(=O)c1ccccc1Nc1nc(Nc2ccc(N3CCC(N4CCN(C)CC4)CC3)c(OC)c2)ncc1NC(=O)c1cccc(OC)c1OC | 
341 | CCNS(=O)(=O)c1ccccc1Nc1ncnc(Nc2ccc(N3CCN(C)CC3)c(OC)c2)n1 | 
120 | CCNS(=O)(=O)c1ccccc1Nc1ncnc(Nc2ccc(N3CCN(C)CC3)c(OCC(=O)O)c2)n1 | 
736 | CCNS(=O)(=O)c1ccccc1Nc1ncnc(Nc2ccc(N3CCN(C)CC3)c(OCCCN3CCOCC3)c2)n1 | 
316 | CCNS(=O)(=O)c1ccccc1Nc1ncnc(Nc2ccc(N3CCN(C)CC3)c(OCC(=O)OCC)c2)n1 | 
435 | CCNS(=O)(=O)c1ccccc1Nc1nc(Nc2ccc(N3CCC(N4CCN(C)CC4)CC3)c(OC)c2)ncc1NC(=O)c1cc(OC)ccc1OC | 
227 | CCNS(=O)(=O)c1ccccc1Nc1nc(Nc2ccc(N3CCC(N4CCN(C)CC4)CC3)c(OC)c2)ncc1NC(=O)c1cc(OC)nc(OC)n1 | 
> 1000 | CCNS(=O)(=O)c1ccccc1Nc1nc(Nc2ccc(N3CCC(N4CCN(C)CC4)CC3)c(OC)c2)ncc1NC(=O)c1cc(OC)cc(OC)c1 | IC50 [3]: 2.1 nM; IC50 [4]: 84 nM; IC50 [5]: 74 nM; IC50 [6]: 3.1 nM
38 | CCNS(=O)(=O)c1ccccc1Nc1nc(Nc2ccc(N3CCC(N4CCN(C)CC4)CC3)c(OC)c2)ncc1-c1cc(OC)cc(OC)c1 | 
131 | CCNS(=O)(=O)c1ccccc1Nc1nc(Nc2ccc(N3CCC(N4CCN(C)CC4)CC3)c(OC)c2)ncc1NC(=O)c1nc(OC)cc(OC)n1 | 
554 | CCNS(=O)(=O)c1ccccc1Nc1nc(Nc2ccc(N3CCC(N4CCN(C)CC4)CC3)c(OC)c2)ncc1NC(=O)c1cc(C)cc(C)c1 | 
570 | CCNS(=O)(=O)c1ccccc1Nc1ncnc(Nc2ccc(N3CCN(C)CC3)c(OCCN3CCOCC3)c2)n1 | 
550 | CCNS(=O)(=O)c1ccccc1Nc1ncnc(Nc2ccc(N3CCN(C)CC3)c(OCCOCCOC)c2)n1 | 
715 | CCNS(=O)(=O)c1ccccc1Nc1nc(Nc2ccc(N3CCC(N4CCN(C)CC4)CC3)c(OC)c2)ncc1NC(=O)c1cc(O)cc(O)c1 | 
266 | CCNS(=O)(=O)c1ccccc1Nc1ncnc(Nc2ccc(N3CCC(N4CCN(C)CC4)CC3)c(OC)c2)n1 | 
